The source of these data is ChEMBL document CHEMBL4513216, “Probing the Open Global Health Chemical Diversity Library for Multistage-Active Starting Points for Next-Generation Antimalarials” (ACS Infect Dis, 2020).

The data set is described as follows: Toxicity liver stage against HepG2, at 10uM. It is filed as cell-based. The arrangement: test concentration 10 uM, cell line HepG2-A16-CD81EGFP. The conditions noted are these: human, HepG2-A16-CD81EGFP cells; read-out: INHIBITION
The gist of the method:
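Uninfected HepG2-A16-CD81EGFP cells, 3 × 10^3 per well, 1536-well, plated on prespotted compound at 10 μM final, parasite-free screening media added to match infected plates; puromycin 10 μM positive, DMSO 0.5% negative; run in parallel with 48 h PbLuc assay at 37 °C, 5% CO2; viability by CellTiter-Glo luminescence, normalized to controls.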
As for `Cc1nnc(N2C[C@@H]3CCCO[C@@H]3[C@H](N(C)C)C2)s1`, the cytotoxicity at 10 µM worked out at 17.5%.
The value for `CCOC(=O)CNC(=O)c1cc(-c2ccccc2)nc2ncnn12` was -5.75%.
The same measure for `CCC(C)NC(=O)c1sccc1-n1cnnn1` (stereo not given): 5.45%.
In the case of `CC(C)Cc1nc(C[S+]([O-])CC(=O)NCc2ccccc2)no1` (stereo not given), the cytotoxicity at 10 µM was -6.45%.
With `CC(NC(=O)N1CCCN(C)CC1)c1ccc(S(N)(=O)=O)cc1` (stereo not given), the cytotoxicity at 10 µM was -11.7%.
The value for `CC(c1ccc(Cl)cc1)N1CCN(CCCS(C)(=O)=O)CC1` (stereo not given) was -8.73%; that for `N#Cc1cc(NC(=O)c2ccccn2)ccc1N1CCC(O)CC1` was 0.73%; that for `Cc1nc2n(n1)CC(Nc1ccnc(-c3ccccc3)n1)CC2` (stereo not given) was 3.43%.
Take `O=C(Nc1cccc(CN2CCC(CO)CC2)c1)c1cc(Cl)c[nH]1`: the cytotoxicity at 10 µM was -150%.
On to `COCCn1ccc(NC(=O)Nc2ccncc2)n1`, for which the cytotoxicity at 10 µM stood at 4.49%.
In the case of `CCOc1ncccc1C(=O)Nc1c(C)cnn1CC1CC1`, the cytotoxicity at 10 µM was 1.62%.
The value for `Cc1cc(C)cc(OCC(=O)N2CCC2)c1` was 2.01%; that for `CN(C)CC(=O)N1CCN(c2cc(N3CCCC3CO)ncn2)CC1` (stereo not given) was -4.19%.
`O=C(COc1ccccc1NCc1ccoc1)N1CCOCC1`: the cytotoxicity at 10 µM is 3.61%.
As for `COCC1CN(Cc2ccncc2)Cc2nn(C)cc21` (stereo not given), the cytotoxicity at 10 µM was -74.1%.
The same measure for `COCCN(C)C(C(=O)O)c1ccc(Cl)c(F)c1` (stereo not given): -2.46%; for `Cc1nccc(N[C@H]2CN(C(=O)C3(C#N)CCOCC3)C[C@@H]2C(C)C)n1`: 9.81%.
The value for `CC(C)(CN1CCC2(CCOCC2)CC1)N1CCOCC1` was -148%; that for `CCSc1ccc(C(=O)N2CC[C@](C)(O)[C@H](C)C2)s1` was -12.2%; that for `NC(=O)NCCC(=O)N1CCC(c2cc(Cc3ccccc3)n[nH]2)CC1` was 1.5%.
The value for `COc1ccc(CCN2CC(NCc3ncc[nH]3)CC2=O)cc1` (stereo not given) was 0.749%.
Regarding `CCC(=O)Nc1cccc(OCC(=O)N(C)CCCC2CCCO2)c1` (stereo not given), the cytotoxicity at 10 µM is -4.63%.
With `CN1CC2(CCC1=O)CCN(CC[C@@H](O)c1ccccc1)CC2`, the cytotoxicity at 10 µM was -0.355%.
The same measure for `CCc1cnc(NCC(C)Oc2cccnc2)nc1` (stereo not given): 0.977%; for `CCn1cnnc1CNC(=O)N1CCN(c2cccc(C)c2)CC1`: -3.42%; for `O=C(c1cc2c(s1)CCOC2)N1CCCCC1Cn1cccn1` (stereo not given): -6.52%.
For `O=C(Cc1ccc2c(c1)OCCO2)N1CCN(c2cnccn2)CC1`, the cytotoxicity at 10 µM was -11.8%.
The same measure for `COc1ccc(C2CCCN2Cc2nc3c(cnn3C)c(=O)[nH]2)cc1` (stereo not given): -9.77%.
For the compound `CS(=O)(=O)NCCCN1CCCC1c1ccsc1` (stereo not given), the cytotoxicity at 10 µM is 2.85%.
The value for `CCc1nnc(CN2CCOC(Cn3cccn3)C2)o1` (stereo not given) was -8.15%.
The value for `O=C1C(NS(=O)(=O)c2cccc(F)c2)CCN1Cc1ccccc1` (stereo not given) was -1.67%.
Take `CCc1noc(C(C)N2CCN(C)CC2)n1` (stereo not given): the cytotoxicity at 10 µM is -3.21%.
Consider `Cc1cc(C)n(CC2CCCN2C(=O)c2ccc(NC3CC3)nc2)n1` (stereo not given), for which the cytotoxicity at 10 µM was found to be 6.53%.
With `CN1CC(=O)N(c2ccsc2)CC12CCN(C(=O)N1CCCC1)C2` (stereo not given), the cytotoxicity at 10 µM is -72.6%.
The same measure for `COc1cc(CNC(C)Cn2cccn2)cc2c1OCCO2` (stereo not given): 1.67%; for `CCN1CCN(C)C(=O)C12CCN(C(=O)Cc1ccccn1)CC2`: 0.597%.
For the compound `CC(C)N1CCO[C@H]2CN(C(=O)c3ccsc3)C[C@H]21`, the cytotoxicity at 10 µM was -72%.
The value for `CO[C@H]1CCN(S(=O)(=O)c2cccs2)[C@H]1Cc1cccnc1` was -75.5%; that for `CN1CC(=O)N(c2cccc(F)c2)CC12CCN(S(C)(=O)=O)C2` (stereo not given) was 1.52%; that for `CC1N(c2cnn(C)c2)C(=O)COC12CCN(CC1CC1)CC2` (stereo not given) was 3.68%.
